# An excerpt weighted towards active compounds, which were near 3.2% of everything screened.
# UBC13 inh: UBC13 polyubiquitin chain formation inhibitors, primary screen, biochemical, TR-FRET, uHTS; Ubiquitin-conjugating enzyme E2 N (Homo sapiens), P61088; hit rate 0.47% among 330,000; inhibition, % at 20 µM; in the data active = inhibition above about 45%, passing the limit was not always enough
# MEKK2 WT-MEK5: modulators of MEK5 binding to wildtype MEKK2, primary screen, biochemical, multiplex bead flow cytometry, Alexa488-MEK5. Mitogen-activated protein kinase kinase kinase 2 (Homo sapiens), Q9Y2U5. Alexa488-MEK5 binding to MEKK2 WT; actives lie on both sides. binding response (% of control), % at 10 µM. hit rate 1.1% among 290,000; in the data active = binding response below about 67% or above about 130%
# MEKK3 PB1 HTS: modulators of MEKK3-MEK5 PB1 binding, primary screen, biochemical, wildtype MEKK3, multiplex bead flow cytometry, Alexa488-MEK5; bead-based flow cytometry, Alexa488-MEK5 binding to MEKK3; actives lie on both sides; 0 = blocked by unlabeled MEK5, 100 = vehicle; Mitogen-activated protein kinase kinase kinase 3 (Homo sapiens), Q99759; hit rate 1.4% among 290,000; binding response (% of control), % at 10 µM;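 active = binding response more than 3 SD above or below the average of its plate-row segment, actives on both sides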;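 also: Alexa488 bead fluorescence after subtracting the streptavidin-only scavenger bead signal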
# Target sequence (Q99759 whole entry, looked up): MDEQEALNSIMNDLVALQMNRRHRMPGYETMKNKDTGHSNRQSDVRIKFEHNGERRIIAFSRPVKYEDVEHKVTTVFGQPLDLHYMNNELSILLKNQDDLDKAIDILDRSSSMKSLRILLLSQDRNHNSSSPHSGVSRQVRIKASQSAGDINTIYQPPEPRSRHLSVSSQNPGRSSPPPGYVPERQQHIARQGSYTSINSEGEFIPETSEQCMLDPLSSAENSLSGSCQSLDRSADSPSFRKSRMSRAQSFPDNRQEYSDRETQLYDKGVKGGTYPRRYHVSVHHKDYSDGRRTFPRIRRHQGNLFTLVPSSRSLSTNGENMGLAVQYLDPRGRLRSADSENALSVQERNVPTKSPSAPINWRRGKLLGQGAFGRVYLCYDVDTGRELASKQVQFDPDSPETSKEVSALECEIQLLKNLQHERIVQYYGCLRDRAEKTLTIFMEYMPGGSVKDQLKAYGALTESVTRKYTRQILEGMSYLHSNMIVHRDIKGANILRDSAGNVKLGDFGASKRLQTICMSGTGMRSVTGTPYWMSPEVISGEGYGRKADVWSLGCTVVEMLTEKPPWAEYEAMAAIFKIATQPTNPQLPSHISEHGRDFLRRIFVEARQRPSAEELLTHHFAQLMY
# Apaf1 inhib: inhibitors of human Apaf-1 apoptosome, primary screen, biochemical, DEVD-Rh110 fluorescence, uHTS. Apoptotic protease-activating factor 1 (Homo sapiens), O14727. reconstituted apoptosome caspase-3 activity. inhibition, % at 20 µM. hit rate 0.71% among 330,000; active = inhibition of at least 40% at 20 µM;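 also: plate controls were DMSO wells for no effect and DEVD-CHO caspase inhibitor wells for full effect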
#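 Medium: Hepes buffer, pH 7.5 / System: biochemical Apaf-1 apoptosome reconstitution / Measured by: Rh110 fluorescence, excitation 480 nm, emission 540 nm / Times: compound with Apaf-1, dATP, procaspase-3 30 min, then 50 min reaction, room temperature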
# DSG3 Ab inh: inhibitors of pemphigus antibody binding to DSG3, primary screen, biochemical, bead-based, flow cytometry, scFv-GFP; Desmoglein-3 (Homo sapiens), P32926; DSG3-coupled beads, scFv-anti-DSG3-GFP binding; stronger effect = lower value; binding (percent of control), % at 10 µM; hit rate 0.48% among 310,000;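 active = binding more than 3 SD below its plate's average and above zero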
# MEKK2mut PB1 HTS: MEK5 binding signal on mutant MEKK2 PB1, primary screen, biochemical, multiplex bead flow cytometry, Alexa488-MEK5; Alexa488-MEK5 binding to MEKK2 mutant; percent response, % at 10 µM; hit rate 0.35% among 290,000; AID 1530, 2009; in the data active = percent response above about 24%, passing the limit was not always enough
# Apaf-1 inh conf2: Apaf-1 inhibitors, single-dose retest, confirmation, biochemical, fluorescence, DEVD-Rh110, 20 µM. AID 504614, 2011. hit rate 25% among 1,800. shares compounds with Apaf1 inhib. reconstituted apoptosome, caspase-3 DEVD-Rh110 fluorescence. inhibition, % at 20 µM;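 active = mean inhibition of at least 40% at 20 µM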;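 also: plate controls were DMSO wells for no effect and DEVD-CHO caspase inhibitor control wells for full effect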
# Rh110 interf inh: Rh110 fluorescence interference by putative Apaf-1 inhibitors, confirmation, artefact control for Apaf-1 inhibitor project, biochemical, 20 µM; 1,800 tested, under 10 active; shares compounds with Apaf1 inhib; activation (fluorescence interference), % at 20 µM; quenched caspase reaction;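 active = signal rise of 40% or more at 20 µM, treated as a fluorescence artifact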
# Apaf1 inh interf: fluorescence interference of Apaf-1 inhibitor hits, dose response, artefact control for Apaf-1 inhibitor project; shares compounds with Apaf1 inhib; fluorescence interference counterscreen, Apaf-1 assay format; IC50, µM; 460 tested, under 10 active; AID 588538, 2011; call rule not given here
# The depositor's hits bear a star; . = no result shown; ! = a repeat was not active.
SMILES,UBC13 inh,MEKK2 WT-MEK5,MEKK3 PB1 HTS,Apaf1 inhib,DSG3 Ab inh,MEKK2mut PB1 HTS,Apaf-1 inh conf2,Rh110 interf inh,others
COc1ccc(C(=O)Oc2ccc(F)cc2C(=O)/C=C/c2ccc(OC)c(OC)c2)cc1,21,103,106,3,89,23,.,.,
Cc1ccc(-n2nc3ccc(N)cc3n2)cc1C,-23,102,104,80*,106,4,29,1,
O=[N+]([O-])c1ccccc1-c1ccc(C(=S)N2CCCC2)o1,-46,96,98,47*,99,-1,40,2,Apaf1 inh interf=>100
CC(=O)Nc1cccc(NC(=S)Nc2cccc3ccccc23)c1,-9,102,103,97*,107,3,16,1,
O=C(COc1ccc(Cl)cc1)NN=C1CCCCCCC1,10,106,102,-9,.,8,.,.,
COC(=O)c1ccc(Oc2nc(NC(C)(C)C)nc(N3CCOCC3)n2)cc1,1,95,101,-11,.,-2,.,.,
COc1cccc(C(=O)NCCS(=O)(=O)NCCCc2ccccc2)c1,6,.,.,14,126,.,.,.,
Cc1ccc(NC(=S)Nc2cccc3cnccc23)cc1,-50,74,78,96*,98,-10,20,-1,
Cn1c(CCN2CCCCC2)nc2cc(NC(=O)COc3ccccc3)ccc21,6,110,101,53*,100,3,16,1,
Cc1nn(CC(=O)NCCCN2CCN(Cc3ccccc3)CC2)c(=O)c2cc(-c3ccccc3)nn12,24,116,103,9,.,16,.,.,
O=C1C(Cl)=C(Nc2ccccc2)C(=O)c2ccccc21,.,97,98,.,107,0,.,.,
N#Cc1c(-c2ccccc2F)cc(-c2cccnc2)nc1N,18,100,100,7,108,-1,.,.,
Cc1nnc(SCC(=O)NC(C)(C)C)n1CCc1ccccc1,4,98,95,-4,98,3,.,.,
CN1N=C(C(F)(F)F)CC1=O,-6,104,121,-4,98,0,.,.,
COc1ccc(CC(=O)N(C)CC(=O)Nc2ccccc2C(F)(F)F)cc1S(=O)(=O)N1CCOCC1,8,.,.,46*,103,.,37,2,
COc1ccccc1NC1=C(N2CCCCC2)C(=O)c2ccccc2C1=O,-17,92,99,95*,108,-3,95*,4,Apaf1 inh interf=>100
Oc1ccc(C=Nc2cccc3ccccc23)c(O)c1,-61,106,100,81*,107,7,18,13,
CC(=O)N1CCN(C2=Nc3cccc4cccc2c34)CC1,-23,95,86,80*,108,-5,6,-1,
Nc1cccc2cnccc12,-53,99,97,67*,102,-2,15,1,
CCOc1ccc(/C=C/[N+](=O)[O-])c2ccccc12,-44,79,100,80*,.,-11,24,2,
CC(C)Cn1c(N)c(C(=O)NCC2CCCO2)c2nc3ccccc3nc21 (stereo unspecified),-7,91,90,65*,106,-8,30,10,
O=C(CNc1ccc(C(F)(F)F)cc1)Nc1cccc(S(=O)(=O)N2CCCCC2)c1,.,.,.,.,100,.,.,.,
CC1(C)Cc2c(cnn2-c2ccccc2)C(NC(=O)CCCN2CCCC2=O)C1 (stereo unspecified),-7,103,101,2,109,6,.,.,
C#CCOCCOCCOCCNc1nc(N2CCN(C(=O)[C@H](CCC(=O)O)n3cc(C(N)CC(C)C)nn3)CC2)nc(N2CCN(C(=O)[C@H](Cc3cc4ccccc4[nH]3)n3cc(C(N)CC(C)C)nn3)CC2)n1 (stereo partly specified),2,107,98,-3,108,8,.,.,
COc1cc(C(=O)NC(C)c2ccc(-n3ccnc3)cc2)cc(OC)c1C (stereo unspecified),6,92,99,41*,111,-3,22,6,
COc1ccc(C[C@@H]2CN3C(=NC[C@@H]3C)N2C[C@H](C)NC(=O)CCC2CCCCC2)cc1,2,108,99,14,104,5,.,.,
O=C(CCN1CCN(Cc2ccccc2)CC1)NNC(=O)Nc1cccc([N+](=O)[O-])c1,-4,100,98,7,115,-4,.,.,
O=C1NC(c2ccc(-c3ccccc3[N+](=O)[O-])o2)C(C(=O)c2ccc(F)cc2)C(O)(C(F)(F)F)N1 (stereo unspecified),-23,91,103,51*,104,8,13,9,
